From paper PMC3940261 (Integrative biology : quantitative biosciences from nano to …, 2014)

Experiments:
[1] = system: peptidase activity in U937 cells; assay: Single-cell chemical cytometry of fluorescent reporter peptide degradation; type: cell-based, human; conditions: for most common fragment peak pattern: single U937 cells
[2] = system: degradation of a fluorogenic reporter; conditions: 24 h exposure to media containing 1 μM Tosedostat; cited from earlier work
[3] = system: peptidase activity in U937 cells; type: cell-based, human; conditions: ensemble lysates, commercial capillary electrophoresis system
How it was run: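 U937 cells were cultured long-term with the test compound (1, 2, 4, 8, 16 μM; DMSO ≤0.1%) or DMSO vehicle. A FAM-labelled reporter peptide (100 μM) and a carboxyfluorescein internal standard (20 μM) were loaded by pinocytosis for 10 min at 37 °C; hypotonic lysis set t = 0. Cells were held at 10⁶ cells/mL for 1 h at room temperature, then heat-lysed at 95 °C for 4 min. Supernatant was run on a bare 30-cm, 30-μm i.d. capillary, spiked with intact-substrate and K-FAM standards, and peaks were Gaussian-fitted.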

[4] = system: four common aminopeptidases; conditions: cited from earlier work
aminopeptidase N (CD 13) = conditions: in vitro; cited from earlier work
LTA4 hydrolase = conditions: in vitro; cited from earlier work
[5] = target: purine-sensitive aminopeptidase (PuSA); conditions: in vitro; cited from earlier work
leucine aminopeptidase = conditions: in vitro; cited from earlier work

Row | Structure (SMILES) | peptidase activity in drug-treated cells relative to a vehicle control ([1]; at all doses (1, 2, 4, 8, 16 μM)) | most common fragment peak pattern ([1]; dose 1 μM) | most common fragment peak pattern ([1]; dose 2 μM) | most common fragment peak pattern ([1]; dose 4 μM) | most common fragment peak pattern ([1]; dose 8 μM) | inhibition of degradation of a fluorogenic reporter [2] | number of fluorescent fragment peaks from drug-treated cells [3] | IC50 [4] | IC50 (aminopeptidase N (CD 13)) | IC50 (LTA4 hydrolase) | IC50 [5] | IC50 (leucine aminopeptidase)
1 | CC(C)C[C@@H](C(=O)N[C@H](C(=O)OC1CCCC1)c1ccccc1)[C@H](O)C(=O)NO [Tosedostat] | inhibited | 3 peaks | 3 peaks | 2 peaks | 2 peaks | 50% | ≤ 8 fluorescent fragment peaks | nanomolar-range | – | – | – | –
2 | CC(C)C[C@@H](C(=O)N[C@H](C(=O)O)c1ccccc1)[C@H](O)C(=O)NO [active form of Tosedostat] | – | – | – | – | – | – | – | – | nanomolar range | nanomolar range | nanomolar range | nanomolar range
